Reference: ChEMBL document CHEMBL4196175, “First SAR Study for Overriding NRAS Mutant Driven Acute Myeloid Leukemia” (J Med Chem, 2018)
The source made the active and inactive calls. The calls are words filed in the database; no cut-off is given here.

What was measured:
[1] = tested on: BaF3; experiment: Induction of apoptosis in mouse BA/F3 cells expressing NRAS-G12D mutant assessed as decrease in bcl2 levels at 1 uM after 24 hrs by Western blot analysis; assay type: functional, cell-based
How it was run: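 Cells treated 24 h with indicated concentrations (1 µM; 5 µM also used in Ba/F3-NRAS-G12D); cleaved PARP, cleaved caspase 3, bcl-2 and MCL1 detected by western blot with actin as loading control.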

[2] = Half life in mouse at 10 mg/kg, po; assay type: ADME, organism-based; conditions: in vivo
[3] = target: Serine/threonine-protein kinase B-raf (Homo sapiens) (UniProt P15056); experiment: Inhibition of human BRAF at 1 uM relative to control
[4] = target: Tyrosine-protein kinase Fyn (Homo sapiens) (UniProt P06241); experiment: Inhibition of human FYN at 1 uM relative to control
[5] = target: Platelet-derived growth factor receptor alpha (Homo sapiens) (UniProt P16234); experiment: Inhibition of human PDGFRa at 1 uM relative to control
[6] = target: Tyrosine-protein kinase JAK1 (Homo sapiens) (UniProt P23458); experiment: Inhibition of human JAK1 at 1 uM relative to control
[7] = tested on: BaF3; experiment: Antileukemic activity against mouse BA/F3 cells harboring NRAS-G12D mutant/luciferase allografted in immunodeficient mouse at 15 mg/kg/day, po qd administered on day 6 post implantation measured on day 20 post implantation by bioluminescence imaging method; assay type: functional
How it was run: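 Immunodeficient mice injected via tail vein with Ba/F3-NRAS-G12D/Luc cells, dosed orally once daily (8 or 15 mg/kg/day) or vehicle for 3 weeks, n=4 per cohort; bioluminescence imaged every two days after luciferin 150 mg/kg, quantified by bio-photonic analysis.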

[8] = tested on: BaF3; experiment: Antileukemic activity against mouse BA/F3 cells harboring NRAS-G12D mutant allografted in immunodeficient mouse assessed as median survival time at 25 mg/kg/day, po qd administered on day 6 post implantation (reference value: 23 days); assay type: functional
[9] = tested on: OCI-AML-3; experiment: Antileukemic activity against human OCI-AML3 cells harboring NRAS-Q61L mutant xenografted in immunodeficient mouse assessed as tumor volume at 25 mg/kg/day, po qd administered on day 21 post implantation measured on day 20 post dose (reference value: 100%); assay type: functional

Chain of Platelet-derived growth factor receptor alpha (Homo sapiens) (P16234 whole entry): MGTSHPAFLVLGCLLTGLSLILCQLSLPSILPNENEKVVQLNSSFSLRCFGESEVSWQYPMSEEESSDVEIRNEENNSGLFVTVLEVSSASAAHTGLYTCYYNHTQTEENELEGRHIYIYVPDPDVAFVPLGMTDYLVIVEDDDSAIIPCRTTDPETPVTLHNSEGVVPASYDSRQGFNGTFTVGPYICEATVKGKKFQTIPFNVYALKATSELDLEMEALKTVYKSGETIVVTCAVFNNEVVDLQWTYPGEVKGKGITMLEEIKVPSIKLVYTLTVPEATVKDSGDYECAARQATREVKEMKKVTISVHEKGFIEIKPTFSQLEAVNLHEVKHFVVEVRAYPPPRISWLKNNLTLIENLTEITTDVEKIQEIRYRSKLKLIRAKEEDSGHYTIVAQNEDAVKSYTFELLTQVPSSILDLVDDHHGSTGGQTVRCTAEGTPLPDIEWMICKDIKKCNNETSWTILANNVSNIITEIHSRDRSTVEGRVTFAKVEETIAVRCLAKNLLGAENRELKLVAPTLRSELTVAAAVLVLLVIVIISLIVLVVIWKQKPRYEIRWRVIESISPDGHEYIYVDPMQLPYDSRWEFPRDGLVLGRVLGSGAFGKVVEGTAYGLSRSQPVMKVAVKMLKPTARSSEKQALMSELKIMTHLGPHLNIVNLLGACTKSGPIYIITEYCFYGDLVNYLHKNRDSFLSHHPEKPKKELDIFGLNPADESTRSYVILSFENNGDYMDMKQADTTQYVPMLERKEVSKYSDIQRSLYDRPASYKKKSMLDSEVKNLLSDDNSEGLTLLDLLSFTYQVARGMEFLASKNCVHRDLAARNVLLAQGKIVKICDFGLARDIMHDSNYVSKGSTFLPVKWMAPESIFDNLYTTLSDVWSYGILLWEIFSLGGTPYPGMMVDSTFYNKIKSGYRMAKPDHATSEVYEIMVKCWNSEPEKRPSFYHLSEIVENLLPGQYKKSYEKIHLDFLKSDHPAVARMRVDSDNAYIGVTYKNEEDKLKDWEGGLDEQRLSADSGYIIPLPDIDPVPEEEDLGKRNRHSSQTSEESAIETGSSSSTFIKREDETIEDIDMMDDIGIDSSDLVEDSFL
Chain of Serine/threonine-protein kinase B-raf (Homo sapiens) (P15056 whole entry): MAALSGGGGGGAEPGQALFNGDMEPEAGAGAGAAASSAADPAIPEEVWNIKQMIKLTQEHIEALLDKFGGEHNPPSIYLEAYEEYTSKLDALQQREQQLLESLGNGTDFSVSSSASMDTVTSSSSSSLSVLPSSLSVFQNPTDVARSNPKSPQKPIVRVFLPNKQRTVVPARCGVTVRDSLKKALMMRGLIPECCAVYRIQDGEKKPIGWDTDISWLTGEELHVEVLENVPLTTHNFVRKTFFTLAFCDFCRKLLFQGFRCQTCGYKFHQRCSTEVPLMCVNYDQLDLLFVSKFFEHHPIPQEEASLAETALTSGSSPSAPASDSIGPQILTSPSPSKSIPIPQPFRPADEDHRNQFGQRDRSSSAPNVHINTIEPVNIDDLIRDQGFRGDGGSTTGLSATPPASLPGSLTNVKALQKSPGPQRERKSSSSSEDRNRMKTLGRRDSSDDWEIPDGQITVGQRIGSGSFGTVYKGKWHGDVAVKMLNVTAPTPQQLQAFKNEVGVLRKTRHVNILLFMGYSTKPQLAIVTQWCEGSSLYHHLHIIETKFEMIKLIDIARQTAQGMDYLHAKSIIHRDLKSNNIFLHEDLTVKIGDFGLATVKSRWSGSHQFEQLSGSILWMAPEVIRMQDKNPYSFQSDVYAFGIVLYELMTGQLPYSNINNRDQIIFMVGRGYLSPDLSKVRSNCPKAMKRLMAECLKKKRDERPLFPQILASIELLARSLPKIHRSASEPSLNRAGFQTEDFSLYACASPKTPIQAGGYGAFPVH
Chain of Tyrosine-protein kinase JAK1 (Homo sapiens) (P23458 whole entry): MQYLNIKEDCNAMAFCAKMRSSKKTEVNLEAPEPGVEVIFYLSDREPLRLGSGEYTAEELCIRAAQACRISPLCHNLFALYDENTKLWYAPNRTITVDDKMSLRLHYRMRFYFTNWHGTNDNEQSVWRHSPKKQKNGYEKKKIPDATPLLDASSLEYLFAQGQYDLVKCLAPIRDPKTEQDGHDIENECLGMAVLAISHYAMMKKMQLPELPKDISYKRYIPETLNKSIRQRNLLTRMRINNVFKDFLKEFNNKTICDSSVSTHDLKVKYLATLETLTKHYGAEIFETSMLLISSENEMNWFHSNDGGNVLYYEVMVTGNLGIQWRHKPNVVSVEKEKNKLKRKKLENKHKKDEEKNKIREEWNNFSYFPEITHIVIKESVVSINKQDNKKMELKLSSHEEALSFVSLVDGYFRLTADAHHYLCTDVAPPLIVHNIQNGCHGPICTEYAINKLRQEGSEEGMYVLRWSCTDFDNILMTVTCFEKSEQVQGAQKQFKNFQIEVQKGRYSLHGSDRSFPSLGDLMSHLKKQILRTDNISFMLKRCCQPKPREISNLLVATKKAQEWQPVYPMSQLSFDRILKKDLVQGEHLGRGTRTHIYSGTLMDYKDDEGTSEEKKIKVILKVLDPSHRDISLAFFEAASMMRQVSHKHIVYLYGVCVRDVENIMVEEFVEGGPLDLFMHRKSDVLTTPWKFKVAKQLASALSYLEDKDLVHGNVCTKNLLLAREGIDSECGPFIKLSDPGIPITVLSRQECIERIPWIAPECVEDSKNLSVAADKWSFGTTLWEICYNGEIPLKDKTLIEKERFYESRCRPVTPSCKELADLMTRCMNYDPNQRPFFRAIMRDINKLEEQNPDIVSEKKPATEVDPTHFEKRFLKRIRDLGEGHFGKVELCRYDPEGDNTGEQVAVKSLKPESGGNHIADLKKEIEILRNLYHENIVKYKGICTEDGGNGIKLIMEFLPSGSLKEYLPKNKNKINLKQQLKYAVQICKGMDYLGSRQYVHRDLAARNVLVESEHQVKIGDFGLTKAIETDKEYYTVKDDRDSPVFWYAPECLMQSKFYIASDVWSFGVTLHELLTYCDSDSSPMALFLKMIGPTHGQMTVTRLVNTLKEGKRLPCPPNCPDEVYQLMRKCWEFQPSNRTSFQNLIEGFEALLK
Chain of Tyrosine-protein kinase Fyn (Homo sapiens) (P06241 2-537 limits assumed): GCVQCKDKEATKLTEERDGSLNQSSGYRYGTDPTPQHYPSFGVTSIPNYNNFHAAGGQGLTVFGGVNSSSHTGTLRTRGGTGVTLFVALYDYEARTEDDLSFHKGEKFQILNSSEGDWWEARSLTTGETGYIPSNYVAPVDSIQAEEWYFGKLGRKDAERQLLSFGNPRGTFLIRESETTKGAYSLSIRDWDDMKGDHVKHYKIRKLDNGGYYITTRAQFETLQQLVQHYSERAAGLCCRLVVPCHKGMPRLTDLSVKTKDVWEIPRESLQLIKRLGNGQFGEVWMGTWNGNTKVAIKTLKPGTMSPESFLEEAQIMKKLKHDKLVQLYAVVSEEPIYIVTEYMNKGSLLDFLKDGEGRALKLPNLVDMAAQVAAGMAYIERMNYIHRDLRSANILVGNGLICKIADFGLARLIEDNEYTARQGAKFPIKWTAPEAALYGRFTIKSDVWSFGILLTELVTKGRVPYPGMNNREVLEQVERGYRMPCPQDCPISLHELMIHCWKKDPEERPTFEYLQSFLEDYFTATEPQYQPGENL

SMILES | Activity [1] | half-life [2] [h] | inhibition [3] [%] | inhibition [4] [%] | inhibition [5] [%] | inhibition [6] [%] | Activity [7] [%] | MSD [8] [days] | Activity [9] [%]
CC(=O)N1CCN(c2ccc(Nc3ncc4c(n3)N(C)C(=O)N(c3cc(NC(=O)c5cccc(C(F)(F)F)c5)ccc3C)C4)cn2)CC1 | Active | – | – | – | – | – | – | – | –
Cc1ccc(NC(=O)c2cccc(C(F)(F)F)c2)cc1N1Cc2cnc(N)nc2N(C)C1=O | – | 12.4 | 99.1 | 99.2 | 95 | 94.9 | >50 | 35 | 14.9
